Data reported in ChEMBL document CHEMBL5724801, “EUbOPEN Chemogenomics Library - Multiplex” (2024).
Values joined by “and” are separate entries in the source; they are usually repeats but may differ in a detail not shown here. Equal values may be shown once.

System: HEK-293T
Assay: Multiplex assay against HEK293T
Assay type: toxicity, cell-based
Settings: human
Outline: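 Cells were classed with CellPathfinder machine-learning gating, first as Hoechst high-intensity objects or normal cells, then (normal cells) as healthy, pyknosed or fragmented nuclei, and finally (pyknosed cells) as mitotic or apoptotic. Staining of live cells at seeding used Hoechst33342, BioTracker Green Microtubule Cytoskeleton Dye, MitoTracker Red and Annexin V Alexa Fluor 680, with imaging on a CQ1 microscope at 37°C and 5% CO2 after compound addition. Tubulin, mitochondrial-mass and membrane-permeability phenotypes are per cents of healthy-nucleus cells.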

[1] = 12 h, 1 µM, compound concentration 1 uM
[2] = 12 h, 10 µM, compound concentration 10 uM
[3] = 24 h, 1 µM, compound concentration 1 uM
[4] = 24 h, 10 µM, compound concentration 10 uM
[5] = 48 h, 1 µM, compound concentration 1 uM
[6] = 48 h, 10 µM, compound concentration 10 uM

Cc1c(Cc2ccc3ccccc3n2)c2cc(F)ccc2n1CC(=O)O [TIMAPIPRANT] was tested, and the “Population Apoptotic (%)” value [1] was 42%, the “Population Fragmented Nuclei (%)” value [1] was 7% and 6% and the “Population Healthy Nuclei (%)” value [1] was 80%. The “Population Hoechst High Intensity Objects (%)” value [1] was 10% and 7%, the “Population Membrane Permeable-Phenotype (%)” value [1] was 0% and the “Population Mitochondria Different-Phenotype (%)” value [1] was 36% and 55%. The “Population Mitotic Cells (%)” value [1] was 57%, the “Population Normal (%)” value [1] was 89% and 92% and the “Population Pyknosed Nuclei (%)” value [1] was 11% and 12%. For the same molecule, the “Population Tubulin-Different-Phenotype (%)” value [1] was 20% and 16%, the “Total Cell Count” value [1] was 394 and 280 and the “Population Apoptotic (%)” value [2] was 32% and 33%. The “Population Fragmented Nuclei (%)” value [2] was 7% and 6%, the “Population Healthy Nuclei (%)” value [2] was 78% and the “Population Hoechst High Intensity Objects (%)” value [2] was 6% and 5%. The “Population Membrane Permeable-Phenotype (%)” value [2] was 0%, the “Population Mitochondria Different-Phenotype (%)” value [2] was 55% and 63% and the “Population Mitotic Cells (%)” value [2] was 67% and 66%. For the same molecule, the “Population Normal (%)” value [2] was 93% and 94%, the “Population Pyknosed Nuclei (%)” value [2] was 14% and 15% and the “Population Tubulin-Different-Phenotype (%)” value [2] was 38% and 28%. For the same molecule, the “Total Cell Count” value [2] was 434 and 354, the “Population Apoptotic (%)” value [3] was 31% and 53% and the “Population Fragmented Nuclei (%)” value [3] was 10% and 7%. The “Population Healthy Nuclei (%)” value [3] was 81% and 83%, the “Population Hoechst High Intensity Objects (%)” value [3] was 4% and 5% and the “Population Membrane Permeable-Phenotype (%)” value [3] was 1% and 0%. The “Population Mitochondria Different-Phenotype (%)” value [3] was 20% and 38%, the “Population Mitotic Cells (%)” value [3] was 68% and 46% and the “Population Normal (%)” value [3] was 95% and 94%. The “Population Pyknosed Nuclei (%)” value [3] was 8%, the “Population Tubulin-Different-Phenotype (%)” value [3] was 15% and the “Total Cell Count” value [3] was 516 and 381. For the same molecule, the “Population Apoptotic (%)” value [4] was 32% and 37%, the “Population Fragmented Nuclei (%)” value [4] was 7% and 12% and the “Population Healthy Nuclei (%)” value [4] was 78% and 77%. The “Population Hoechst High Intensity Objects (%)” value [4] was 4% and 5%, the “Population Membrane Permeable-Phenotype (%)” value [4] was 0% and the “Population Mitochondria Different-Phenotype (%)” value [4] was 31% and 44%. The “Population Mitotic Cells (%)” value [4] was 67% and 62%, the “Population Normal (%)” value [4] was 95% and 94% and the “Population Pyknosed Nuclei (%)” value [4] was 13% and 10%. The “Population Tubulin-Different-Phenotype (%)” value [4] was 28% and 20%, the “Total Cell Count” value [4] was 560 and 475 and the “Population Apoptotic (%)” value [5] was 26% and 17%. For the same molecule, the “Population Fragmented Nuclei (%)” value [5] was 13% and 15%, the “Population Healthy Nuclei (%)” value [5] was 78% and 76% and the “Population Hoechst High Intensity Objects (%)” value [5] was 2% and 3%. For the same molecule, the “Population Membrane Permeable-Phenotype (%)” value [5] was 1% and 0%, the “Population Mitochondria Different-Phenotype (%)” value [5] was 9% and 25% and the “Population Mitotic Cells (%)” value [5] was 73% and 82%. For the same molecule, the “Population Normal (%)” value [5] was 97% and 96%, the “Population Pyknosed Nuclei (%)” value [5] was 8% and the “Population Tubulin-Different-Phenotype (%)” value [5] was 6% and 12%. The “Total Cell Count” value [5] was 799 and 566, the “Population Apoptotic (%)” value [6] was 33% and 36% and the “Population Fragmented Nuclei (%)” value [6] was 10% and 14%. The “Population Healthy Nuclei (%)” value [6] was 79% and 78%, the “Population Hoechst High Intensity Objects (%)” value [6] was 4% and the “Population Membrane Permeable-Phenotype (%)” value [6] was 1% and 0%. For the same molecule, the “Population Mitochondria Different-Phenotype (%)” value [6] was 24% and 33%, the “Population Mitotic Cells (%)” value [6] was 66% and 63% and the “Population Normal (%)” value [6] was 95%. For the same molecule, the “Population Pyknosed Nuclei (%)” value [6] was 9% and 6%, the “Population Tubulin-Different-Phenotype (%)” value [6] was 17% and 16% and the “Total Cell Count” value [6] was 752 and 630.

In the case of c1cc(OCCCN2CCCCC2)ccc1CN1CCCCC1 [JNJ-5207852], the “Population Apoptotic (%)” value [1] is reported as 36% and 47%, the “Population Fragmented Nuclei (%)” value [1] is reported as 6% and 10% and the “Population Healthy Nuclei (%)” value [1] is reported as 84% and 75%. For the same molecule, the “Population Hoechst High Intensity Objects (%)” value [1] was 5%, the “Population Membrane Permeable-Phenotype (%)” value [1] was 0% and the “Population Mitochondria Different-Phenotype (%)” value [1] was 36% and 53%. The “Population Mitotic Cells (%)” value [1] was 63% and 52%, the “Population Normal (%)” value [1] was 94% and the “Population Pyknosed Nuclei (%)” value [1] was 8% and 13%. For the same molecule, the “Population Tubulin-Different-Phenotype (%)” value [1] was 21% and 17%, the “Total Cell Count” value [1] was 577 and 310 and the “Population Apoptotic (%)” value [2] was 40% and 66%. The “Population Fragmented Nuclei (%)” value [2] was 7%, the “Population Healthy Nuclei (%)” value [2] was 75% and 67% and the “Population Hoechst High Intensity Objects (%)” value [2] was 7% and 11%. For the same molecule, the “Population Membrane Permeable-Phenotype (%)” value [2] was 0% and 1%, the “Population Mitochondria Different-Phenotype (%)” value [2] was 63% and 69% and the “Population Mitotic Cells (%)” value [2] was 59% and 33%. For the same molecule, the “Population Normal (%)” value [2] was 92% and 88%, the “Population Pyknosed Nuclei (%)” value [2] was 17% and 24% and the “Population Tubulin-Different-Phenotype (%)” value [2] was 52% and 41%. The “Total Cell Count” value [2] was 328 and 259, the “Population Apoptotic (%)” value [3] was 25% and 41% and the “Population Fragmented Nuclei (%)” value [3] was 6% and 11%. For the same molecule, the “Population Healthy Nuclei (%)” value [3] was 82% and 79%, the “Population Hoechst High Intensity Objects (%)” value [3] was 5% and 3% and the “Population Membrane Permeable-Phenotype (%)” value [3] was 1% and 0%. The “Population Mitochondria Different-Phenotype (%)” value [3] was 20% and 30%, the “Population Mitotic Cells (%)” value [3] was 74% and 58% and the “Population Normal (%)” value [3] was 94% and 96%. The “Population Pyknosed Nuclei (%)” value [3] was 11% and 9%, the “Population Tubulin-Different-Phenotype (%)” value [3] was 15% and 12% and the “Total Cell Count” value [3] was 710 and 447. For the same molecule, the “Population Apoptotic (%)” value [4] was 47% and 65%, the “Population Fragmented Nuclei (%)” value [4] was 9% and 8% and the “Population Healthy Nuclei (%)” value [4] was 77% and 79%. For the same molecule, the “Population Hoechst High Intensity Objects (%)” value [4] was 6% and 5%, the “Population Membrane Permeable-Phenotype (%)” value [4] was 1% and 2% and the “Population Mitochondria Different-Phenotype (%)” value [4] was 47% and 50%. The “Population Mitotic Cells (%)” value [4] was 52% and 34%, the “Population Normal (%)” value [4] was 93% and 94% and the “Population Pyknosed Nuclei (%)” value [4] was 13% and 11%. For the same molecule, the “Population Tubulin-Different-Phenotype (%)” value [4] was 44% and 35%, the “Total Cell Count” value [4] was 414 and 322 and the “Population Apoptotic (%)” value [5] was 17% and 23%. The “Population Fragmented Nuclei (%)” value [5] was 14% and 11%, the “Population Healthy Nuclei (%)” value [5] was 80% and 83% and the “Population Hoechst High Intensity Objects (%)” value [5] was 2% and 1%. For the same molecule, the “Population Membrane Permeable-Phenotype (%)” value [5] was 1%, the “Population Mitochondria Different-Phenotype (%)” value [5] was 12% and 17% and the “Population Mitotic Cells (%)” value [5] was 82% and 76%. For the same molecule, the “Population Normal (%)” value [5] was 97% and 98%, the “Population Pyknosed Nuclei (%)” value [5] was 5% and 4% and the “Population Tubulin-Different-Phenotype (%)” value [5] was 11% and 9%. For the same molecule, the “Total Cell Count” value [5] was 1128 and 746, the “Population Apoptotic (%)” value [6] was 34% and 52% and the “Population Fragmented Nuclei (%)” value [6] was 13%. The “Population Healthy Nuclei (%)” value [6] was 77% and 75%, the “Population Hoechst High Intensity Objects (%)” value [6] was 8% and 9% and the “Population Membrane Permeable-Phenotype (%)” value [6] was 1%. The “Population Mitochondria Different-Phenotype (%)” value [6] was 29% and 38%, the “Population Mitotic Cells (%)” value [6] was 65% and 47% and the “Population Normal (%)” value [6] was 91% and 90%. The “Population Pyknosed Nuclei (%)” value [6] was 8% and 10%, the “Population Tubulin-Different-Phenotype (%)” value [6] was 28% and 30% and the “Total Cell Count” value [6] was 619 and 424.
